Experimental findings from ChEMBL document CHEMBL3526072 (Drug Metab Dispos, 2011) are described below.

The subject of data set [1] is Rattus norvegicus. Put plainly: Ratio of compound AUC to verapamil AUC in streptozotocin-induced diabetes mellitus model of Sprague-Dawley rat treated with 10 mg/kg, po of verapamil. To be noted: in vivo. It counts as ADME, organism-based. On the set-up: dose 10 mg/kg, route oral.
In data set [2] the test system is Rattus norvegicus. The data set can be described thus: Ratio of compound AUC to verapamil AUC in Sprague-Dawley rat treated with 10 mg/kg, po of verapamil. On the set-up: dose 10 mg/kg, route oral. To be noted: in vivo. It counts as ADME, organism-based.
Data set [3] in a line: Cmax in streptozotocin-induced diabetes mellitus model of Sprague-Dawley rat portal vein plasma at 10 mg/kg, po. It counts as ADME, organism-based. On the set-up: dose 10 mg/kg, route oral.
The nature of data set [4]: AUC (0 to 90 mins) in streptozotocin-induced diabetes mellitus model of Sprague-Dawley rat portal vein plasma at 10 mg/kg, po. It counts as ADME, organism-based. On the set-up: time < 1.5 hr, dose 10 mg/kg, route oral.
The nature of data set [5]: Tmax in streptozotocin-induced diabetes mellitus model of Sprague-Dawley rat portal vein plasma at 10 mg/kg, po. It counts as ADME, organism-based. On the set-up: dose 10 mg/kg, route oral.
Data set [6] can be described thus: Cmax in Sprague-Dawley rat portal vein plasma at 10 mg/kg, po. On the set-up: dose 10 mg/kg, route oral. It counts as ADME, organism-based.
Data set [7] can be described thus: AUC (0 to 90 mins) in Sprague-Dawley rat portal vein plasma at 10 mg/kg, po. It counts as ADME, organism-based. On the set-up: time < 1.5 hr, dose 10 mg/kg, route oral.
The nature of data set [8]: Tmax in Sprague-Dawley rat portal vein plasma at 10 mg/kg, po. On the set-up: dose 10 mg/kg, route oral. It counts as ADME, organism-based.
Data set [9] is described as follows: Tmax in Sprague-Dawley rat at 10 mg/kg, po. It counts as ADME, organism-based. On the set-up: dose 10 mg/kg, route oral. To be noted: in vivo.
Data set [10] deals with Liver. The data set can be described thus: Increase of CYP3A1 level in streptozotocin-induced diabetes mellitus model of Sprague-Dawley rat liver by Western blot analysis relative to wild type rat. In kind it is ADME, tissue-based. The method in brief: (§1)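 Rats from the STZ 65 mg/kg i.p. protocol versus citrate-treated age-matched controls, day 35. Hepatic microsomes or duodenal and jejunal homogenates (20 µg protein) run on 10% SDS-PAGE and probed with mouse anti-rat CYP3A1 monoclonal and rabbit anti-rat CYP3A2 polyclonal antibodies; band densitometry expressed relative to controls; mean ± S.D., four rats.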

Data set [11] has as its system Liver. Put plainly: Increase of CYP3A2 level in streptozotocin-induced diabetes mellitus model of Sprague-Dawley rat liver by Western blot analysis relative to wild type rat. In kind it is ADME, tissue-based. The method in brief:
as §1
(Immunoblotting shows a protein as a band on a membrane.)

Data set [12] deals with Intestine. Put plainly: Decrease of CYP3A1 level in streptozotocin-induced diabetes mellitus model of Sprague-Dawley rat intestine by Western blot analysis. In kind it is ADME. A digest of the protocol: as §1
Data set [13] deals with Intestine. Put plainly: Decrease of CYP3A2 level in streptozotocin-induced diabetes mellitus model of Sprague-Dawley rat intestine by Western blot analysis. It counts as ADME. A digest of the protocol:
as §1

Data set [14] is described as follows: Tmax in streptozotocin-induced diabetes mellitus model of Sprague-Dawley rat at 10 mg/kg, po. It counts as ADME, organism-based. On the set-up: dose 10 mg/kg, route oral. Particulars: in vivo.

`COc1ccc(CCNCCCC(C#N)(c2ccc(OC)c(OC)c2)C(C)C)cc1OC.Cl` (centres undefined): the “Ratio AUC” value turned out to be 0.43 with Rattus norvegicus [1] and 0.69 in the data set on Rattus norvegicus [2].

Regarding `COc1ccc(CCN(C)CCCC(C#N)(c2ccc(OC)c(OC)c2)C(C)C)cc1OC` (centres undefined), the Cmax stood at 5830 ng/mL in [3] and 1440 ng/mL in data set [6]. Further, the AUC(0-t) at 1.5 h in [4] was 7030 ng·h/mL; in data set [7], 1460 ng·h/mL. Moreover, the Tmax in data set [5] is 30 min; in data set [8] it was 37.5 min; in data set [9], 34 min; in [14], 21.7 min. Also, the Activity in the data set on Liver [10] is recorded as 50%; in the data set with Liver [11], 151%; in the data set with Intestine [12], “Toxic”; with Intestine [13] it was “Toxic”.

The Cmax is the peak of the concentration-time curve. Broadly, the AUC(0-t) is exposure summed from dosing to a finite time, without extrapolation to infinity. Low values mean low exposure, high ones high exposure. Usually Tmax stands for the time from dosing to the highest level.
